This data set is described as follows: Toxicity liver stage against HepG2, at 10uM. It is filed as cell-based. Details: test concentration 10 uM, cell line HepG2-A16-CD81EGFP. The conditions noted are these: human, HepG2-A16-CD81EGFP cells; read-out: INHIBITION
An outline of the steps: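 Uninfected HepG2-A16-CD81EGFP cells, 3 × 10^3 per well, 1536-well, plated on prespotted compound at 10 μM final, parasite-free screening media added to match infected plates; puromycin 10 μM positive, DMSO 0.5% negative; run in parallel with 48 h PbLuc assay at 37 °C, 5% CO2; viability by CellTiter-Glo luminescence, normalized to controls.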
Turning to `CC(=O)Nc1ccccc1Sc1nc(Br)nn1C`, the cytotoxicity at 10 µM is -1.05%.
For the compound `CCOC(=O)[C@H]1[C@@H](O)C(=O)N(C)C12CCN(C(=O)C(CC)CC)CC2`, the cytotoxicity at 10 µM is -4.47%.
Take `CCN1CC(O)CN(C(=O)c2cccc(C(F)(F)F)c2)CC1=O` (configuration not stated): the cytotoxicity at 10 µM is 4.04%.
Consider `COc1cc(OC)cc(-c2noc(C(N)CCSC)n2)c1` (configuration not stated), for which the cytotoxicity at 10 µM is -3.18%.
To `Cc1cccc(C)c1NC(=O)CC(CN1CCN(C)CC1)C(=O)O` (configuration not stated) belongs -3.68%; to `CCOc1ccc(C(=O)Nc2c(C)nc3scc(C)n3c2=O)cc1`, -5.58%; to `O=C(c1ccccc1F)N1CC(c2nc(C3CC3)no2)C1`, -0.478%.
To `COc1ccc(C)cc1NC(=O)C1CSc2ncc(C)c(=O)n2C1` (configuration not stated) belongs -1.99%.
The value for `CC(C)NC(=O)N1CCC2(CC1)CCn1c(C3CC3)cnc12` was 2.04%; that for `CC(C)CS(=O)(=O)N1CCC2(CC1)CCn1c(-c3cnn(C)c3)cnc12` was -131%.
As to `CC(C)c1cc2c(O)nc(CSCC(=O)NCc3ccncc3)nc2s1`, the cytotoxicity at 10 µM is -6.18%.
To `O=C(NCCN1CCCCC1)c1nc2ccccc2c(=O)[nH]1` belongs 10.5%.
For the compound `CCn1cc(CNC(=O)C(C)C)cn1`, the cytotoxicity at 10 µM was 7.74%.
Regarding `COc1cccc(CNCc2ccccc2Cl)c1O`, the cytotoxicity at 10 µM was -13.2%.
In the case of `CN(C)S(=O)(=O)N1CCCC(c2nccnc2-c2cccc(Cl)c2)C1` (configuration not stated), the cytotoxicity at 10 µM was found to be 8.23%.
The value for `CN1CCC(c2cccc(NCc3nccn3C)n2)CC1` was 8.28%; that for `c1cc(CNc2ncc(-c3cnccn3)c([C@@H]3CCCO3)n2)ccn1` was 8.99%; that for `O=C(N1CCOCC1)N1CCCC(c2ncncc2-c2ccncc2)C1` (configuration not stated) was -25.9%.
On to `Cc1ccc(S(=O)(=O)N2C[C@H]3C[C@H](NC(=O)c4cc(C)no4)[C@H]3C2)cc1`, for which the cytotoxicity at 10 µM was -11.2%.
The value for `Cc1ccc2c(c1)C(=O)NCC1(CCN(C(=O)c3cc(C)no3)CC1)O2` was -20.8%; that for `CSCC[C@H]1CN2CCC[C@H]2CN1Cc1cn(C)nc1C` was -9.85%; that for `O=C(c1cncnc1)N1C[C@@H]2CC[C@H](Oc3cccc(F)c3)[C@@H]2C1` was -17.1%.
`O=C(C1CC1)N1CCC(c2nc(O)c3c(n2)CN(C2CCCC2)CC3)C1` (configuration not stated): the cytotoxicity at 10 µM is -24.1%.
With `Cc1cc(CN2CCN(S(C)(=O)=O)CC(C(=O)N(C)C)C2)no1` (configuration not stated), the cytotoxicity at 10 µM was -9.74%.
For the compound `CN(C(=O)COc1ccc(F)cc1)[C@@H]1CC[C@@H](n2ccnc2)[C@@H]1O`, the cytotoxicity at 10 µM was -5.28%.
On to `CNc1cccc(C2CCCN(C(=O)c3cncs3)C2)n1` (configuration not stated), for which the cytotoxicity at 10 µM was -18.3%.
On to `CC(=O)N1CCCC(Cc2nccn2C)C1` (configuration not stated), for which the cytotoxicity at 10 µM was -5.52%.
With `CO[C@H]1CN(Cc2ccccc2F)C[C@@]12CCCO2`, the cytotoxicity at 10 µM was -8.19%.
As to `COc1cc(C)ccc1OCC(=O)Nc1ccnc(OCCN(C)C)c1`, the cytotoxicity at 10 µM was -5.18%.
Turning to `C=C(C)CN(CC)S(=O)(=O)c1c(F)cc(NC(C)=O)cc1F`, the cytotoxicity at 10 µM was -47.1%.
To `Cn1ccc(C(=O)Nc2nc(-c3ccc4c(c3)CCO4)cs2)cc1=O` belongs -9.46%; to `COc1ccccc1NCC(=O)Nc1cnn(Cc2ccccn2)c1`, -0.53%; to `CC1c2cc(F)ccc2CCN1CCCS(=O)(=O)C(C)C` (configuration not stated), 9.15%.
For the compound `CCNC(=O)C(C)NC(=O)Nc1ccccc1SCC` (configuration not stated), the cytotoxicity at 10 µM is -7.4%.
Consider `CC(C)SCc1cccc(NC(=O)NC(C)c2nc[nH]n2)c1` (configuration not stated), for which the cytotoxicity at 10 µM was -45.2%.
On to `CCC(C)NC(=O)Nc1cccc(OCC#N)c1` (configuration not stated), for which the cytotoxicity at 10 µM is -0.146%.
To `Cn1cc(C(=O)NCCCN2CCCCCC2=O)c(-c2cccnc2)n1` belongs -8.3%.
As for `Cc1cc(C(=O)Nc2ccc(CN3CCOCC3)cn2)n(C)n1`, the cytotoxicity at 10 µM is 3.86%.
The value for `O=C(NCCN1C(=O)CCC1=O)c1nc2ccccc2c(=O)[nH]1` was -8.99%; that for `CCCc1noc(C(C)N2CCN(c3ccc(C#N)cn3)CC2)n1` (configuration not stated) was -0.487%; that for `OCCN1CCC(CNCc2ccc(N3CCCCC3)cc2)CC1` was -3%.
Take `CC(C)C(O)CNC(=O)Nc1ccc(F)c(Cl)c1` (configuration not stated): the cytotoxicity at 10 µM came out at 5.6%.
With `CCNC(=O)C1CCCN(C(=O)Nc2ccc3c(c2)CCCN3C)C1` (configuration not stated), the cytotoxicity at 10 µM was determined as 13.6%.
For `CC(C)NC(=O)CN(C)C1CCN(c2ccc(C#N)cn2)CC1`, the cytotoxicity at 10 µM was -16.1%.
The value for `CCS(=O)(=O)NC1CCCN(c2ccc(F)cc2C)C1=O` (configuration not stated) was 3.93%; that for `Cc1cc(CNC(=O)c2cccs2)ccc1S(C)(=O)=O` was 3.38%.
Turning to `OCC(O)CSCc1cc(Cl)ccc1Cl` (configuration not stated), the cytotoxicity at 10 µM was -147%.
As to `Cc1ccc(C(=O)O)cc1NC(=O)C1CC=CC1`, the cytotoxicity at 10 µM was -7.25%.
Turning to `O=C(NCc1ccco1)c1cccc(CN2CCCC2CO)c1` (configuration not stated), the cytotoxicity at 10 µM was -3.13%.
For `COc1ccccc1CN(CC1CCCO1)C(=O)c1ccc(F)cn1` (configuration not stated), the cytotoxicity at 10 µM is -3.85%.
Turning to `N#Cc1ccc(N2CCCN(CC(N)=O)CC2)cc1`, the cytotoxicity at 10 µM worked out at 3.11%.
With `CC(C)N(Cc1cnn(C)c1)C(=O)c1ccnc(N(C)C)c1`, the cytotoxicity at 10 µM was determined as 10.6%.
On to `Cc1nsc(NC2CCOC3(CCCCC3)C2)n1` (configuration not stated), for which the cytotoxicity at 10 µM amounted to 5%.
As for `Cc1oc(C(=O)O)cc1S(=O)(=O)Nc1cccc(-c2nccs2)c1`, the cytotoxicity at 10 µM is -1.01%.
`NC(=O)C1(CNCc2csc(-c3cccs3)n2)CCOCC1`: the cytotoxicity at 10 µM was -19.3%.
As for `CCC(CC)CNC(=O)N(C)C(C)c1ccccn1` (configuration not stated), the cytotoxicity at 10 µM was -6.2%.
For the compound `N#CCCN(C(=O)CN1CCCC1C1CCCCC1)c1ccccc1` (configuration not stated), the cytotoxicity at 10 µM is -12.1%.
Regarding `COc1ccccc1OCC(=O)NS(=O)(=O)c1cc(F)ccc1F`, the cytotoxicity at 10 µM was -9.18%.
As to `COc1ccc(OCC(=O)NC(C)c2ccccc2)c(C(=O)O)c1` (configuration not stated), the cytotoxicity at 10 µM is 2.4%.
Turning to `Cc1nc(CN2CCC(CNC(=O)Nc3ccccn3)CC2)oc1C`, the cytotoxicity at 10 µM is -3.5%.
With `CN(Cc1cccc(F)c1)C(=O)CN1CCCC1CCc1ccccc1` (configuration not stated), the cytotoxicity at 10 µM is -12%.
With `O=C(NCCC1CCCO1)c1ccccc1N1CCOCC1` (configuration not stated), the cytotoxicity at 10 µM is -10.8%.
`CC(NC(=O)c1nc(=O)[nH][nH]1)c1ccc(OCC2CC2)c(F)c1` (configuration not stated): the cytotoxicity at 10 µM is -5.75%.
With `CC1CN(CC(=O)NC(=O)NCc2ccccc2)CCO1` (configuration not stated), the cytotoxicity at 10 µM is -7.07%.
With `CCOCC(=O)N1CC[C@H]2O[C@@H](C)C[C@H]2C1`, the cytotoxicity at 10 µM is -67.9%.
Regarding `COc1nn(C)c2c1CCCN(C(=O)c1cc[nH]n1)C2`, the cytotoxicity at 10 µM is -5.2%.
In the case of `CC(C)Cc1n[nH]c(C2CC(=O)N(CC(C)C)C2)n1` (configuration not stated), the cytotoxicity at 10 µM came to 3.49%.
`CC(C)(C)c1ncc2c(n1)CN(C(=O)c1ccc(C#N)nc1)C2`: the cytotoxicity at 10 µM is -6.39%.
Take `COc1ccc2c(c1)C(C(=O)NCCN1CCNC1=O)CC(=O)N2` (configuration not stated): the cytotoxicity at 10 µM is -1.13%.
For the compound `c1cc(-c2nc3c(c(NCCc4c[nH]cn4)n2)CCNCC3)ccn1`, the cytotoxicity at 10 µM was -146%.
To `O=C(O)c1ccccc1C1CCN(C2Cc3ccccc3C2)C1` (configuration not stated) belongs 12.7%; to `CN(Cc1ccc2nsnc2c1)C(=O)Cn1ncc(N(C)C)cc1=O`, 3.67%; to `OC[C@H]1CN(Cc2c(Cl)cncc2Cl)C[C@H]1CN1CCCCCC1`, -112%.
As to `Nc1ccc(-c2ccc(F)cc2Cl)cn1`, the cytotoxicity at 10 µM was -151%.
To `CN(C)S(=O)(=O)NCc1cccnc1Oc1ccccc1F` belongs 1.81%.
On to `COc1cccc2c1OCC(C(=O)N1CCN(C3CCSCC3)CC1)C2` (configuration not stated), for which the cytotoxicity at 10 µM was -1.62%.
In the case of `CCc1nnc(CN(C)C[C@@H]2CCCN3CCCC[C@H]23)o1`, the cytotoxicity at 10 µM turned out to be 1.52%.
Regarding `O=C(O)COc1ccc(Cl)cc1CN1CCC2(CCNCC2)CC1`, the cytotoxicity at 10 µM stood at 6.45%.
For the compound `CN1C(=O)CC(C(=O)O)C12CCN(Cc1ccc(Cl)c(Cl)c1)CC2` (configuration not stated), the cytotoxicity at 10 µM amounted to 2.12%.
To `CN(C)C(=O)c1noc2c1CN(C(=O)CCC1CCCCN1C)CC2` (configuration not stated) belongs -2.74%; to `CCCN(C(=O)COC)c1nc2c(s1)CCc1c-2cnn1C`, 5.15%.
The value for `CC(C)c1nc2n(n1)CC(NCc1nc(-c3ccsc3)no1)CC2` (configuration not stated) was -5.39%; that for `Cn1cc(NC(=O)N2CCC(NS(C)(=O)=O)CC2)ccc1=O` was -7.05%; that for `Cc1nn(C)c(N(C)C)c1CNC1CCOc2c(F)cccc21` (configuration not stated) was -13.9%.
Turning to `CS(=O)(=O)N1CCCCCC1C1CCN(c2ncccc2C#N)CC1` (configuration not stated), the cytotoxicity at 10 µM was -3.2%.
For `Cn1cc(CNC2CCCN(Cc3noc(C4CC4)n3)C2)cn1` (configuration not stated), the cytotoxicity at 10 µM was -9.52%.
As to `COc1ccc2c(c1)CN(Cc1nc3c(cnn3C)c(=O)[nH]1)CC2`, the cytotoxicity at 10 µM is -8.57%.
The value for `c1cnn(-c2ccc(CN3CCOC(Cn4cncn4)C3)cc2)c1` (configuration not stated) was -13.6%; that for `c1ccc(-c2cnc(CN3CCCC3Cn3cncn3)o2)cc1` (configuration not stated) was -5.82%.
For the compound `Cn1cc(C(=O)CC2CCCN2C(=O)c2n[nH]c3ccccc23)cn1` (configuration not stated), the cytotoxicity at 10 µM was -0.842%.
Take `CC(c1nc(C2CC2)no1)N1CCN(Cc2ccccc2F)CC1` (configuration not stated): the cytotoxicity at 10 µM worked out at 1.03%.
To `Cc1cc(C(F)(F)F)n2nc(C3CCCN3C3CCSCC3)cc2n1` (configuration not stated) belongs 1.77%; to `CCO[C@@H]1CO[C@@]2(CCCN(Cc3scnc3C)C2)C1`, -9.06%; to `CN(C)C(=O)NCc1cc(=O)n2c(n1)CN(Cc1ccoc1)CCC2`, -99.3%.
As for `Cc1oncc1C(=O)N1CCC2(CCN(Cc3cccnc3)C2=O)C1` (configuration not stated), the cytotoxicity at 10 µM is -144%.
In the case of `CC(=O)NCC(=O)N1Cc2nccn2CC(CN(C)C(C)C)C1` (configuration not stated), the cytotoxicity at 10 µM was -75.7%.
The value for `Cc1ccc(CN2Cc3c(C(=O)N(C)C)nn(C)c3C2)s1` was -12.6%.
